# Measured values published in ChEMBL document CHEMBL4190337, “Design, Synthesis, and Antibacterial Activity of a Multivalent Polycationic Calix[4]arene-NO Photodonor Conjugate” (ACS Med Chem Lett, 2017).
# The source made the active and inactive calls. The rule behind the calls is not given here.
# Columns and labels:
# [1] = test system: Staphylococcus aureus; assay: Bactericidal activity against Staphylococcus aureus ATCC 6538 assessed as reduction in bacterial count at 0.25 mM after 30 mins under dark condition by time kill assay relative to control; assay type: functional; parameters: scale not given: the % may be the effect or the level left
# Outline: (§1)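 Time-kill assay with the agent at 0.25 mM final in 5% EtOH/PBS, made from a 0.5 mM solution in 10% EtOH/PBS. Samples ran in duplicate, kept in the dark or illuminated, alongside PBS and 5% EtOH/PBS vehicle controls. Viable bacteria were counted as CFU/mL at set times and expressed as % and log reduction.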
# [2] = Drug metabolism in MeOH/PBS solution assessed as […] release at 40 uM irradiated with 60 mW laser light by amperometric detection assay; assay type: functional
# Outline: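 NO release was profiled in MeOH/PBS (20/80) at 40 µM under visible light irradiation (λexc = 405 nm), using an optically matched solution of a model NO photodonor for comparison.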
# [3] = Drug metabolism in MeOH/PBS solution assessed as […] release by measuring shift in maximum absorption wavelength at 40 uM irradiated with 60 mW laser light by UV-vis absorption spectra analysis; assay type: functional
# [4] = test system: Staphylococcus aureus; assay: Bactericidal activity against Staphylococcus aureus ATCC 6538 assessed as reduction in bacterial count at 0.25 mM irradiated with 450 mW xenon light after 10 mins by time kill assay relative to control; assay type: functional; parameters: scale not given: the % may be the effect or the level left; outline: as §1
# [5] = test system: Staphylococcus aureus; assay: Bactericidal activity against Staphylococcus aureus ATCC 6538 assessed as log reduction in colony forming units at 0.25 mM after 30 mins under dark condition by time kill assay; assay type: functional; outline: as §1
# [6] = test system: Staphylococcus aureus; assay: Bactericidal activity against Staphylococcus aureus ATCC 6538 assessed as reduction in bacterial count at 0.25 mM irradiated with 450 mW xenon light up to 30 mins by time kill assay; assay type: functional, organism-based; outline: as §1
# [7] = test system: Staphylococcus aureus; assay: Bactericidal activity against Staphylococcus aureus ATCC 6538 assessed as log reduction in colony forming units at 0.25 mM irradiated with 450 mW xenon light after 10 mins by time kill assay; assay type: functional; outline: as §1
# [8] = test system: Staphylococcus aureus; assay: Bactericidal activity against Staphylococcus aureus ATCC 6538 assessed as reduction in bacterial count at 0.25 mM irradiated with 450 mW xenon light after 20 mins by time kill assay relative to control; assay type: functional; parameters: scale not given: the % may be the effect or the level left; outline: as §1
# [9] = test system: Staphylococcus aureus; assay: Bactericidal activity against Staphylococcus aureus ATCC 6538 assessed as log reduction in colony forming units at 0.25 mM irradiated with 450 mW xenon light after 20 mins by time kill assay; assay type: functional; outline: as §1
# [10] = test system: Escherichia coli; assay: Bactericidal activity against Escherichia coli ATCC 10536 assessed as reduction in bacterial count at 0.25 mM after 30 mins under dark condition by time kill assay; assay type: functional, organism-based; outline: as §1
# [11] = test system: Escherichia coli; assay: Bactericidal activity against Escherichia coli ATCC 10536 assessed as reduction in colony forming units at 0.25 mM irradiated with 450 mW xenon light after 30 mins by time kill assay; assay type: functional; parameters: scale not given: the % may be the effect or the level left; outline: as §1
# [12] = test system: Escherichia coli; assay: Bactericidal activity against Escherichia coli ATCC 10536 assessed as log reduction in colony forming units at 0.25 mM irradiated with 450 mW xenon light after 30 mins by time kill assay; assay type: functional; outline: as §1
# [13] = Cytotoxicity against human skin fibroblasts at 0.25 mM irradiated with 450 mW xenon light measured after 30 mins; conditions: 0.5 h, 250 µM
# [14] = Drug metabolism in MeOH/PBS solution assessed as […] release at 170 uM irradiated with 60 mW laser light by amperometric detection assay; assay type: functional
# Outline: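 NO release followed during continuous visible-light irradiation at λexc 405 nm of optically matched solutions in MeOH/PBS (20/80), with the model donor at 170 µM; release profile recorded over irradiation time.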
Compound,Activity [1],Drug metabolism [2],Drug metabolism [3],Activity [4],Activity [5],Activity [6],Activity [7],Activity [8],Activity [9],Activity [10],Activity [11],Activity [12],Activity [13],Drug metabolism [14]
C[N+](C)(CCO)CCCOc1c2cc(CNc3ccc([N+](=O)[O-])c(C(F)(F)F)c3)cc1Cc1cc(CNc3ccc([N+](=O)[O-])c(C(F)(F)F)c3)cc(c1O)Cc1cc(CNc3ccc([N+](=O)[O-])c(C(F)(F)F)c3)cc(c1OCCC[N+](C)(C)CCO)Cc1cc(CNc3ccc([N+](=O)[O-])c(C(F)(F)F)c3)cc(c1O)C2.[Br-].[Br-],98.9%,Metabolite detected,Metabolite detected,99.2%,1.96 log10CFU/ml,Active,2.1 log10CFU/ml,>99.95%,>3.31 log10CFU/ml,inactive,93.5%,1.2 log10CFU/ml,< 15%,–
NCCCNc1ccc([N+](=O)[O-])c(C(F)(F)F)c1,–,–,–,–,–,–,–,–,–,–,–,–,–,Metabolite detected
